The source made the active and inactive calls. No cut-off for these calls is given here.
Experiments:
[1] = biological target: T1, Ribosyldihydronicotinamide dehydrogenase [quinone] (Homo sapiens, UniProt P16083); assay: (§1) Inhibition of human quinone reductase 2 using NMeH as substrate by MTT assay
T1 sequence (P16083 whole entry): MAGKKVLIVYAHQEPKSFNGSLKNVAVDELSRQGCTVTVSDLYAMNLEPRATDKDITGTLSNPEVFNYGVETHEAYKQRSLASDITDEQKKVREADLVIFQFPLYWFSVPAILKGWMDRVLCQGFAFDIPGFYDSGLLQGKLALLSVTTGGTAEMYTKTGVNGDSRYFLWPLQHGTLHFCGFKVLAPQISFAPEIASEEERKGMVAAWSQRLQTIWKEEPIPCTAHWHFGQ
Method in brief: (§2)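 Human QR2 (12 nM) with 25 μM NMeH and 200 μM MTT in 100 mM NaCl, 50 mM Tris pH 7.5, 0.1% Triton X-100, 23 °C; reactions started by enzyme. Formazan formation read at 612 nm; initial rates from ε 11,300 M-1cm-1. Inhibitor at varying concentrations, triplicate; IC50 from % inhibition versus zero-inhibitor control.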

[2] = biological target: T2, Ribosyldihydronicotinamide dehydrogenase [quinone] (Homo sapiens) (UniProt P16083); assay: Inhibition of human quinone reductase 2 using NMeH as substrate by MTT assay relative to control
T2 sequence (whole entry): T1 sequence (P16083 whole entry)

[3] = test system: HOP-62; assay: Cytotoxicity against human HOP62 cells assessed as cell growth at 10 uM; assay type: cell-based; conditions: hop-62, 10 µM
Method in brief: (§3)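 Cells exposed to compound at a single concentration; read-out is growth percent relative to untreated control cultures.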

[4] = test system: HCT-116; assay: Cytotoxicity against human HCT116 cells assessed as cell growth at 10 uM; assay type: cell-based; conditions: hct-116, 10 µM; method in brief: as §3
[5] = test system: SF-539; assay: Cytotoxicity against human SF539 cells assessed as cell growth at 10 uM; assay type: cell-based; conditions: sf-539, 10 µM; method in brief: as §3
[6] = test system: UACC-62; assay: Cytotoxicity against human UACC62 cells assessed as cell growth at 10 uM; assay type: cell-based; conditions: uacc-62, 10 µM; method in brief: as §3
[7] = test system: OVCAR-3; assay: Cytotoxicity against human OVCAR3 cells assessed as cell growth at 10 uM; assay type: cell-based; conditions: ovcar-3, 10 µM; method in brief: as §3
[8] = test system: SN12C; assay: Cytotoxicity against human SN12C cells assessed as cell growth at 10 uM; assay type: cell-based; method in brief: as §3
[9] = test system: DU-145; assay: Cytotoxicity against human DU145 cells assessed as cell growth at 10 uM; assay type: cell-based; conditions: du-145, 10 µM; method in brief: as §3
[10] = test system: MCF7; assay: Cytotoxicity against human MCF7 cells assessed as cell growth at 10 uM; assay type: cell-based; conditions: mcf7, 10 µM; method in brief: as §3
[11] = biological target: T2, Ribosyldihydronicotinamide dehydrogenase [quinone] (Homo sapiens); assay: as §1; method in brief: as §2
[12] = biological target: T2, Ribosyldihydronicotinamide dehydrogenase [quinone] (Homo sapiens); assay: Ratio of IC50 for ammosamide B to compound IC50 for human quinone reductase 2 using NMeH as substrate by MTT assay

| IC50 [1] [µM] | Imax [2] [%] | Ratio IC50 [12] | SMILES | Activity [3] [%] | Activity [4] [%] | Activity [5] [%] | Activity [6] [%] | Activity [7] [%] | Activity [8] [%] | Activity [9] [%] | Activity [10] [%] | inhibition [11] |
| --- | --- | --- | --- | --- | --- | --- | --- | --- | --- | --- | --- | --- |
| 22.1 | 36.6 | – | COC(=O)c1cc(C(=O)OC)c2c(N)c(Cl)cc(Cl)c2n1 | – | – | – | – | – | – | – | – | – |
| 1.6 | 80.5 | – | COC(=O)c1cc(C(N)=O)nc2cc(N(C)C)cc(Cl)c12 | – | – | – | – | – | – | – | – | – |
| 7.8 | 44.8 | – | CN1C(=O)c2cc(C(=O)NCc3ccccc3)nc3c(Cl)cc(Cl)c1c23 | 113.2 | 103.06 | 97.49 | 101.93 | 103.52 | 107.48 | 104.81 | 95.79 | – |
| > 100 | – | – | COC(=O)c1cc(C(=O)OC)c2c(Cl)cc(NC(C)=O)cc2n1 | 112.21 | 103.44 | 109.23 | 112.51 | 124.69 | 109.64 | 112.18 | 100.11 | – |
| 1.5 | 64 | – | NC(=O)c1cc(C(N)=O)c2cc(I)c(N)cc2n1 | – | – | – | – | – | – | – | – | – |
| 25.2 | 31.5 | – | CN(C)C(=O)c1cc2c3c(c(Cl)cc(Cl)c3n1)N(C)C2=O | 118.26 | 102.47 | 101.43 | 110.63 | 126.09 | 106.07 | 127.34 | 122.71 | – |
| – | – | – | COC(=O)C1CC2(O)C(=O)Nc3c(Cl)cc(Cl)c(c32)N1 (centres undefined) | – | – | – | – | – | – | – | – | inactive |
| 0.24 | 85.7 | – | COC(=O)c1cc(C(=O)OC)c2c(Cl)c(N)c(N)cc2n1 | – | – | – | – | – | – | – | – | – |
| 3.3 | 87.9 | – | COC(=O)c1cc(C(=O)OC)c2c(Cl)cc(N)cc2n1 | 108.99 | 108.2 | 117.31 | 101.7 | 106.32 | 102.78 | 108.11 | 105.75 | – |
| 0.0041 | 102 | > 10 | CNc1c(Cl)c(N)c2c3c(cc(C(N)=O)nc13)C(=O)N2C | – | – | – | – | – | – | – | – | – |
| 1.1 | 75.5 | – | COC(=O)c1cc(C(N)=O)nc2cc(N)cc(Cl)c12 | 109.87 | 98.84 | 104.82 | 102.96 | 110.07 | 102.63 | 105.75 | 97.23 | – |
| 0.15 | 89.7 | – | COC(=O)c1cc(C(N)=O)nc2cc(N)c(N)c(Cl)c12 | – | – | – | – | – | – | – | – | – |
| – | – | – | COC(=O)C1CC(O)(C(=O)OC)c2c(N)c(Cl)cc(Cl)c2N1 (centres undefined) | – | – | – | – | – | – | – | – | inactive |
| 1.5 | 83.9 | – | COC(=O)c1cc(C(N)=O)nc2cc(N)c(I)cc12 | – | – | – | – | – | – | – | – | – |
| 9 | 96 | – | COC(=O)c1cc(C(N)=O)nc2cc(NC(C)=O)cc(Cl)c12 | 103.41 | 104.18 | 107.48 | 108.54 | 120.2 | 109 | 124.6 | 89.58 | – |
| – | – | – | COC(=O)c1cc2c3c(n1)C(=O)C(=O)C(Cl)=C3N(C)C2=O | 110.6 | 104.56 | 106.99 | 96.96 | 123.43 | 102.66 | 112.19 | 94.99 | – |
| 5.6 | 91.1 | – | COC(=O)c1cc(C(=O)OC)c2c(Cl)cc(N)c(Cl)c2n1 | 104.53 | 100.36 | 99.06 | 97.93 | 109.55 | 99.49 | 108.85 | 100.27 | – |
| 5.8 | 46.3 | – | CN1C(=O)c2cc(C(N)=O)nc3c(Cl)cc(Cl)c1c23 | 105.32 | 107 | 104.34 | 90.84 | 108.21 | 101.49 | 97.82 | 96.11 | – |
| 4 | 92.2 | – | COC(=O)c1cc(C(=O)OC)c2c(Cl)cc(N(C)C)cc2n1 | 114.23 | 104.18 | 100.61 | 109.82 | 115.27 | 113.39 | 138.91 | 78.61 | – |

| SMILES | IC50 [1] [µM] | Imax [2] [%] | Ratio IC50 [12] | Activity [3] [%] | Activity [4] [%] | Activity [5] [%] | Activity [6] [%] | Activity [7] [%] | Activity [8] [%] | Activity [9] [%] | Activity [10] [%] | inhibition [11] |
| --- | --- | --- | --- | --- | --- | --- | --- | --- | --- | --- | --- | --- |
| CN1C(=O)c2cc(C(N)=O)nc3c(N)c(Cl)c(N)c1c23 [AMMOSAMIDE B] | 0.061 | 90.3 | – | 96.95 | 101.05 | 88.22 | 100.09 | 115.24 | 98.89 | 114.59 | 98.04 | – |
